Test results: ChEMBL document CHEMBL1131599, “Synthesis of C3 heteroatom-substituted azetidinones that display potent cholesterol absorption inhibitory activity” (1998)

Key:
[1] = Percent reduction of liver cholesterol ester levels after po administration of compound in cholesterol fed hamsters at a dose 10 mg/kg/day; assay type: functional; conditions: Cricetulus griseus
Outline: (§1)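 Cholesterol-fed hamsters were dosed orally for 7 days, with doses in mg/kg/day. The value is % inhibition at the stated dose, or an ED50 in mg/kg/day, with n = 4 animals per compound.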

[2] = Ability to inhibit liver cholesterol ester was determined in cholesterol fed hamsters; assay type: functional, Cricetulus griseus; outline: as §1
[3] = Percent reduction of liver cholesterol ester levels after po administration of compound in cholesterol fed hamsters at a dose 1 mg/kg/day; assay type: functional, Cricetulus griseus; conditions: for inhibition in vivo at 1 mg/kg/day: Cricetulus griseus, Liver, po; outline: as §1
[4] = Percent reduction of liver cholesterol ester levels after po administration of compound in cholesterol fed hamsters at a dose 3 mg/kg/day; assay type: functional; conditions: Cricetulus griseus; outline: as §1
[5] = Percent reduction of liver cholesterol ester levels after po administration of compound in cholesterol fed hamsters at a dose 25 mg/kg/day; assay type: functional; conditions: Cricetulus griseus
Outline: (§2)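 Cholesterol-fed hamsters received the compound orally once daily for 7 days, with dose expressed as mg/kg/day. Four animals per compound. Values are reported as % inhibition at the given dose, or as an ED50 in mg/kg/day.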

[6] = Percent reduction of Liver cholesterol ester levels after peroral administration in cholesterol fed hamsters; assay type: functional, Cricetulus griseus; outline: as §1
[7] = Percent reduction of Liver cholesterol ester levels after peroral administration in cholesterol fed hamsters at a dose 10 mg/kg/day; assay type: functional; conditions: Cricetulus griseus, route oral; outline: as §1
[8] = Percent reduction of liver cholesterol ester levels after po administration of compound in cholesterol fed hamsters.; assay type: functional, Cricetulus griseus; outline: as §2

COc1ccc([C@H]2C(SCCc3ccccc3)C(=O)N2c2ccccc2)cc1 (stereo partly specified)
inhibition in vivo at 10 mg/kg/day [1]: -31%

COc1ccc([C@@H]2[C@H]([S+]([O-])CCc3ccccc3)C(=O)N2c2ccccc2)cc1 (stereo partly specified)
ED50 [2]: 0.58 mg/kg/day
inhibition in vivo at 1 mg/kg/day [3]: 58%
inhibition in vivo at 3 mg/kg/day [4]: 78%

COc1ccc([C@@H]2[C@@H](P(=O)(O)CCc3ccccc3)C(=O)N2c2ccccc2)cc1
inhibition in vivo at 25 mg/kg/day [5]: 0%

COc1ccc([C@@H]2[C@H](SCCc3ccccc3)C(=O)N2c2ccccc2)cc1
inhibition in vivo at 10 mg/kg/day [1]: 31%

COc1ccc([C@@H]2C(SCCc3ccccc3)C(=O)N2c2ccccc2)cc1 (stereo partly specified)
inhibition in vivo at 25 mg/kg/day [5]: 97%

COc1ccc([C@@H]2[C@H](C(O)CCc3ccccc3)C(=O)N2c2ccccc2)cc1 (stereo partly specified)
ED50 [6]: 0.4 mg/kg/day

COc1ccc([C@@H]2[C@@H](CCP(=O)(OC)c3ccccc3)C(=O)N2c2ccccc2)cc1 (stereo partly specified)
inhibition in vivo at 25 mg/kg/day [5]: 0%

COc1ccc([C@@H]2[C@@H](CCP(=O)(O)c3ccccc3)C(=O)N2c2ccccc2)cc1
inhibition in vivo at 25 mg/kg/day [5]: 0%

COc1ccc([C@@H]2[C@@H](CCC(O)c3ccccc3)C(=O)N2c2ccccc2)cc1 (stereo partly specified)
ED50 [6]: 0.9 mg/kg/day

COc1ccc([C@@H]2[C@@H](CCS(=O)(=O)c3ccccc3)C(=O)N2c2ccccc2)cc1
inhibition in vivo at 10 mg/kg/day [1]: 23%

COc1ccc([C@@H]2[C@@H](CCSc3ccccc3)C(=O)N2c2ccccc2)cc1
inhibition in vivo at 10 mg/kg/day [7]: 0%

O=C1[C@H]([S+]([O-])CCc2ccccc2)[C@@H](c2ccc(O)cc2)N1c1ccc(F)cc1 (stereo partly specified)
inhibition in vivo at 1 mg/kg/day [3]: 82%
inhibition in vivo at 10 mg/kg/day [1]: 56%

COc1ccc([C@@H]2[C@@H](CC[S+]([O-])c3ccccc3)C(=O)N2c2ccccc2)cc1 (stereo partly specified)
inhibition in vivo at 10 mg/kg/day [1]: 21%

O=C1[C@H](SCCc2ccccc2)[C@@H](c2ccc(O)cc2)N1c1ccc(F)cc1
inhibition in vivo at 1 mg/kg/day [3]: 83%

COc1ccc([C@@H]2C([S+]([O-])CCc3ccccc3)C(=O)N2c2ccccc2)cc1 (stereo partly specified)
ED50 [2]: 0.59 mg/kg/day
inhibition in vivo at 25 mg/kg/day [5]: 97%

COc1ccc([C@@H]2[C@@H](P(=O)(CCc3ccccc3)OC)C(=O)N2c2ccccc2)cc1 (stereo partly specified)
Inhibition [8]: 0%

O=C1[C@@H](SCCc2ccccc2)[C@@H](c2ccc(O)cc2)N1c1ccc(F)cc1
inhibition in vivo at 1 mg/kg/day [3]: 0%

COc1ccc([C@@H]2C(S(=O)(=O)CCc3ccccc3)C(=O)N2c2ccccc2)cc1 (stereo partly specified)
inhibition in vivo at 25 mg/kg/day [5]: 54%

COc1ccc([C@@H]2[C@@H](SCCc3ccccc3)C(=O)N2c2ccccc2)cc1
ED50 [2]: 0.13 mg/kg/day
inhibition in vivo at 1 mg/kg/day [3]: 89%

COc1ccc([C@@H]2[C@@H]([S+]([O-])CCc3ccccc3)C(=O)N2c2ccccc2)cc1 (stereo in doubt; 26)
ED50 [2]: 0.9 mg/kg/day
Inhibition [3]: 58%

COc1ccc([C@@H]2[C@@H]([S+]([O-])CCc3ccccc3)C(=O)N2c2ccccc2)cc1 (stereo in doubt; 27)
ED50 [2]: 0.21 mg/kg/day
Inhibition [3]: 82%

O=C1[C@@H]([S+]([O-])CCc2ccccc2)[C@@H](c2ccc(O)cc2)N1c1ccc(F)cc1 (stereo in doubt; 37)
inhibition in vivo at 1 mg/kg/day [3]: 40%

O=C1[C@@H]([S+]([O-])CCc2ccccc2)[C@@H](c2ccc(O)cc2)N1c1ccc(F)cc1 (stereo in doubt; 38)
Inhibition [3]: 42%

COc1ccc([C@@H]2[C@@H](CCCc3ccccc3)C(=O)N2c2ccc(OC)cc2)cc1 [SCH-48461]
ED50 [6]: 2.2 mg/kg/day
